Shown are actives, neighbours in structure and some others; about 1.3% of the full set was active somewhere.
PTPN22 inh 2: blocks human PTPN22 phosphatase activity; AID 640; recombinant LYP catalytic domain, DiFMUP fluorescence; actives 0.21% (n = 96,000); Q9Y2R2; inhibition, % at 2 µM;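 active = inhibition at 2 µM at or above a set limit, the screen mean plus 3 SD, cut at about 24% in these data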
EphB4 antag: EphB4-ephrin-B2 interaction antagonism. P54760. EphB4 LBD / TNYL-RAW-Alexa532 peptide, fluorescence polarization. inhibition, % at 7 µM. actives 0.15% (n = 97,000). AID 720;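 active = inhibition above the screen-wide mean inhibition plus 3 SD, cut at about 15% in these data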
Rev-RRE block: disrupts HIV-1 Rev binding to RRE RNA. P05866. Rev peptide-RRE RNA binding, FRET. inhibition, % at 8 µM. actives 0.79% (n = 97,000). AID 704;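 active = inhibition above the screen-wide mean plus 3 SD, cut at about 35% in these data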
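Test system – labelled RRE RNA duplex and labelled Rev peptide · Reagent – labelled Rev peptide · Doses – one concentration, 8 µM nominal · Incubation – 5 + 15 min at 25 °C · Signal – FRET fluorescence readout · Read-out basis – % inhibition of FRET ratio versus controls · Control set – DMSO wells as 0% and neomycin B wells as 100% inhibition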
LYP act: increases human PTPN22 phosphatase activity; Q9Y2R2; recombinant LYP, DiFMUP fluorescence; 0 = plate median, 100 = signal doubled; activation, % at 2 µM; actives 0.11% (n = 96,000); AID 697;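 active = activation at 2 µM above a set limit, the mean plus 5 SD, cut at about 37% in these data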
Numbers stand for hits; . = inactive; / = no result given; [ ] = another dose, or the depositor's remark.

SMILES	PTPN22 inh 2	EphB4 antag	Rev-RRE block	LYP act
CCCCn1nc(-c2ccccc2)c2nc3ccccc3nc21	.	.	96.6[fluorescence artefact?]	.
COc1ccc2nc3sc(C(=O)NCc4cccs4)c(N)c3cc2c1	.	.	40	.
O=C(Nc1ccccc1C(=O)N1CCOCC1)c1ccncc1	.	15.5	.	.
CC(C)OCCCn1c(=N)c(C(N)=S)cc2c(=O)n3ccccc3nc21	.	.	66	.
O=C1c2cccc3c([N+](=O)[O-])ccc(c23)C(=O)N1c1ccc(Cl)cn1	.	.	69.0	.
COc1ccc2c(c1)CCCC21NC(=O)NC1=O (centres undefined)	.	.	.	.
O=C(NCC(F)(F)F)Nc1ncccn1	.	.	.	.
O=[N+]([O-])c1ccc(N/N=C/c2c[nH]c3ccccc23)cc1	.	.	58.4[fluorescence artefact?]	.
Cn1c(SCC(=O)NCc2ccco2)nc2ccccc2c1=O	.	.	.	.
N#C/C(=C/c1ccc(N2CCCCCC2)o1)c1ccc(Cl)cc1	.	.	96.6[fluorescence artefact?]	.
CCOC(=O)c1cc2n(c1/N=C/N(C)C)-c1ccccc1C2=O	.	.	135.2[fluorescence artefact?]	.
O=C(Nc1ccc2oc(-c3cccc4ccccc34)nc2c1)c1ncn[nH]1	52.5	.	.	.
O=CN(Cc1ccco1)C1(C(=O)NC2CCCCC2)CCCCC1	.	.	.	.
O=C(Nc1nc(-c2ccccc2)cs1)c1ccc(Br)o1	.	.	.	.
CC[n+]1c(/C=C/Nc2ccccc2)oc2ccccc21	.	.	52	.
Cc1ccc(N2C(=O)C(O)(C(F)(F)F)C3=C2CC(C)(C)CC3=O)cc1C (centres undefined)	.	16	.	.
COc1ccccc1NS(=O)(=O)c1cc([N+](=O)[O-])ccc1N/N=C/c1c[nH]c2ccccc12	.	.	63.9[fluorescence artefact?]	.
N#CC1(C#N)CC(C=O)=C(N)C1(C#N)CC(=O)c1ccc(F)cc1 (centres undefined)	.	.	84[fluorescence artefact?]	.
COC(=O)Cn1nnc(-c2cccc(OC)c2)n1	.	.	.	.
N#C/C(=C/c1ccc(N2CCCCC2)o1)c1cccc(F)c1	.	.	98.7[fluorescence artefact?]	.
O=C(CSc1nc2ccccc2c2nc3ccccc3n12)NCc1ccco1	29.7	.	.	.
O=[N+]([O-])c1ccccc1N/N=C/c1c[nH]c2ccccc12	.	.	.	.
COc1c(/C=N/Nc2ccc([N+](=O)[O-])cc2[N+](=O)[O-])c(C)nn1-c1ccccc1	.	.	.	.
CC(=O)Nc1nonc1NC(=O)c1ccc(C(C)(C)C)cc1	58	.	.	.
CCn1nc(C(=O)OCC(=O)c2cc(C)n(Cc3cccs3)c2C)c2ccccc2c1=O	24.2	.	.	.
SMILES	PTPN22 inh 2	EphB4 antag	Rev-RRE block	LYP act
O=C(NCCC1=CCCCC1)C1CCCN(c2nc3ccccc3o2)C1 (centres undefined)	.	.	.	.
O=[N+]([O-])c1ccc(N2CCN(S(=O)(=O)c3ccc(Cl)cc3)CC2)cc1NCc1cccnc1	24.3	.	.	.
O=C(c1ccc(S(=O)(=O)N2CCCCC2)cc1)c1nnc(-c2ccc(Cl)cc2)o1	.	.	.	.
O=C(c1cccs1)c1cn(CC(=O)N2CCc3ccccc3C2)c2ccccc12	.	.	.	.
O=C1COc2ccc(C(=O)c3ccccc3C(=O)NCc3ccccc3)cc2N1	.	.	.	.
O=C(c1ccco1)[C@@H]1[C@@H]2C(=O)N(c3ccc(Br)cc3)C(=O)[C@@H]2C2c3ccccc3C=CN21 (some centres undefined)	.	.	40.6	.
CCOC(=O)c1c(N)nn(C(=O)C(C)(C)C)c1-c1ccccc1	.	.	.	.
Cc1cc(C(=O)COC(=O)c2ccccc2O)c(C)n1Cc1cccs1	.	.	.	.
COc1ccc(OC)c(-n2c(SCC(=O)Nc3cc(C)on3)nnc2-c2c[nH]c3ccccc23)c1	/	.	.	/
CCC(CC)C(=O)NCCc1ccc(F)cc1	.	.	.	.
COc1cccc(C(=O)c2c[nH]c(C(=O)NCc3cccs3)c2)c1	/	.	.	/
CCOC(=O)c1[nH]c(C(=O)O)c(CCN(CC)CC)c1C	.	.	.	.
CCCCCCN1C=CC(=C/C=C(\C#N)C(=O)OCC)C=C1	.	.	139[fluorescence artefact?]	.
CCCSc1nc(C)c(-c2csc(C(C#N)=C3CCCC3)n2)cc1C#N	25.8	.	.	.
N#Cc1c(N)nc2c3c(sc(=N)c2c1N)NC(=O)CC3c1ccccc1 (centres undefined)	.	.	49	.
O=C(O)c1ccc2c(c1)C(=O)N(c1ccc(Cl)cn1)C2=O	.	.	.	.
